Data from ChEMBL document CHEMBL4819005, “Design, synthesis, and in vitro and in vivo anti-angiogenesis study of a novel vascular endothelial growth factor receptor-2 (VEGFR-2) inhibitor based on 1,2,3-triazole scaffold” (Eur J Med Chem, 2021).
Active and inactive are the calls of the source. No cut-off for these calls is given here.

What was measured:
MKN-45 = assay: cells; conditions: Homo sapiens, MKN-45, 24 h
HUVEC [1] = assay: cells; conditions: Homo sapiens, 24 h
HT-29 = assay: cells; conditions: Homo sapiens, HT-29, 24 h
[2] = target: Vascular endothelial growth factor receptor 2 (Homo sapiens, UniProt P35968); assay: Inhibition of recombinant human His-tagged VEGFR2 expressed in Baculovirus expression system using ADP-Glo as substrate measured after 30 mins in presence of ATP by ADP-Glo kinase assay
Danio rerio [3] = species: Danio rerio; conditions: dose 20.0 mg/L, time 24.0 hrs
HUVEC [4] = assay: Anti-angiogenesis activity against HUVEC cells assessed as inhibition of cell migration measured after 24 hrs by Transwell assay; type: functional, cell-based; conditions: Homo sapiens, dose 0.2-0.8 µM
How it was run: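 HUVECs pretreated 24 h in serum-free DMEM with 0, 0.2, 0.4 or 0.8 μM compound, then counted. 1×10^4 cells placed in upper transwell chamber (8 µm pores), lower chamber DMEM with 20% serum. After 24 h, filters fixed in methanol and stained with 0.1% crystal violet. Migrated cells on lower surface counted by microscopy.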

Danio rerio [5] = species: Danio rerio; conditions: dose 40.0 mg/L, time 24.0 hrs
HUVEC [6] = assay: Anti-angiogenesis activity against HUVEC cells assessed as inhibition of tube formation at 0.2 to 0.8 uM measured after 6 hrs by microscopic method; type: functional, cell-based; conditions: Homo sapiens, dose 0.2-0.8 µM
How it was run: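 HUVECs exposed to 0, 0.2, 0.4 or 0.8 μM compound, then collected. 1×10⁴ cells seeded on Matrigel and cultured 6 h. Tubes photographed under microscope and total tube length quantified.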

Chain of Vascular endothelial growth factor receptor 2 (P35968 whole entry): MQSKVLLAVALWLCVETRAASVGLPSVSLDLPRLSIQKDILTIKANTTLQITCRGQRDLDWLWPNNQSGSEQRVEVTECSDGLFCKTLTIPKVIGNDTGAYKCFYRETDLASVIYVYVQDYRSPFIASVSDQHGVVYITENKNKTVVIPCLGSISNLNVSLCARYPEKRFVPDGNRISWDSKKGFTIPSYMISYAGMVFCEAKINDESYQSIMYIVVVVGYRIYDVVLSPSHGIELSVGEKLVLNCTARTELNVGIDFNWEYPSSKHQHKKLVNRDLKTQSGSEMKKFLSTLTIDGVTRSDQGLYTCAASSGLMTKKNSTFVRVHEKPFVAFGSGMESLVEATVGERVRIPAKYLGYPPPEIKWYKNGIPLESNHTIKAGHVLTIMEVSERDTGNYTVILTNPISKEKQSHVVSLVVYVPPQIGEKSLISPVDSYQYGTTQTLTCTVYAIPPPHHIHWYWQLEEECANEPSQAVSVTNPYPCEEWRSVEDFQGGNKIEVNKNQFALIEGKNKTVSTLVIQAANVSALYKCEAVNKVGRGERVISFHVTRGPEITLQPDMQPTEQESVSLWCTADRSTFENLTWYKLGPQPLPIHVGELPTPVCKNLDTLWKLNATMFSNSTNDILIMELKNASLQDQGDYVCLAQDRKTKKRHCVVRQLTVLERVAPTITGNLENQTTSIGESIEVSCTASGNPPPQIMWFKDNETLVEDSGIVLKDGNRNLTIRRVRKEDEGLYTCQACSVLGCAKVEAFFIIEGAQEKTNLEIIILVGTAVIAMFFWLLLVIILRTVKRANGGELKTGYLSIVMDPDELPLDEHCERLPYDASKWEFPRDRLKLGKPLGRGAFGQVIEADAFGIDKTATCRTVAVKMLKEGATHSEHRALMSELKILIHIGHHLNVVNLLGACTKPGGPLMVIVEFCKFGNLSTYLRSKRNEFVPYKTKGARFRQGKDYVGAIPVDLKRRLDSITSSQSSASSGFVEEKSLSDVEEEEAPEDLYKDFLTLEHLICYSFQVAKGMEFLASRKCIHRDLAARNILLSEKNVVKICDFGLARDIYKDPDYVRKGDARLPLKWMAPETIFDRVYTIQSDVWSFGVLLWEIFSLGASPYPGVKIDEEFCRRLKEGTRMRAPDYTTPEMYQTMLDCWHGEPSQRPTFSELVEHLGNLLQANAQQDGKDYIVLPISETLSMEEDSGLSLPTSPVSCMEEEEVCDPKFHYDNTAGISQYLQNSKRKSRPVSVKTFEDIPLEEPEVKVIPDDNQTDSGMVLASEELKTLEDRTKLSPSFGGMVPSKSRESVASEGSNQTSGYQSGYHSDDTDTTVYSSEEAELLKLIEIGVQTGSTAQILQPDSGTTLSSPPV

SMILES | IC50 (MKN-45) [µM] | IC50 (HUVEC [1]) [µM] | IC50 (HT-29) [µM] | IC50 [2] [µM] | inhibition (Danio rerio [3]) | Activity (HUVEC [4]) | inhibition (Danio rerio [5]) | Activity (HUVEC [6])
O=C1Nc2ccc(F)cc2C1=Cc1ccc(-c2cn(-c3ccccc3)nn2)cc1 | 11.1 | 13.7 | 8.12 | – | – | – | – | –
N#Cc1cccc(-n2cc(-c3ccc(/C=C4\C(=O)Nc5ccccc54)cc3)nn2)c1 | > 20 | > 20 | > 20 | > 0.2 | – | – | – | –
Cc1ccc(-n2cc(-c3ccc(/C=C4\C(=O)Nc5ccc(F)cc54)cc3)nn2)cc1 | 34.6 | 13.8 | 3.98 | – | – | – | – | –
N#Cc1ccccc1-n1cc(-c2ccc(/C=C3\C(=O)Nc4ccccc43)cc2)nn1 | 14.6 | 19.7 | 14.4 | 0.169 | – | – | – | –
N#Cc1ccccc1-n1cc(-c2ccc(C=C3C(=O)Nc4ccc(F)cc43)cc2)nn1 | 15.2 | > 20 | 14 | 0.187 | – | – | – | –
O=C1Nc2ccc(F)cc2/C1=C/c1ccc(-c2cn(-c3ccccc3Cl)nn2)cc1 | 7.54 | 18.2 | 5.95 | 0.12 | – | – | – | –
O=C1Nc2ccccc2/C1=C/c1ccc(-c2cn(-c3cccc(F)c3)nn2)cc1 | > 20 | > 20 | > 20 | > 0.2 | – | – | – | –
O=C1Nc2ccccc2/C1=C/c1ccc(-c2cn(-c3ccccc3)nn2)cc1 | 11.6 | 12.7 | 7.07 | – | – | – | – | –
O=C1Nc2ccc(F)cc2/C1=C/c1ccc(-c2cn(-c3ccccc3F)nn2)cc1 | 8.51 | 14.4 | 8.98 | 0.14 | – | – | – | –
Cc1ccccc1-n1cc(-c2ccc(/C=C3\C(=O)Nc4ccccc43)cc2)nn1 | 9.77 | 14.7 | 8.71 | 0.111 | – | – | – | –
Cc1cccc(-n2cc(-c3ccc(/C=C4\C(=O)Nc5ccc(F)cc54)cc3)nn2)c1 | 6.81 | 9.88 | 7.32 | – | – | – | – | –
N#Cc1ccc(-n2cc(-c3ccc(C=C4C(=O)Nc5ccccc54)cc3)nn2)cc1 | > 20 | > 20 | 15.8 | 0.179 | – | – | – | –
O=C1Nc2ccccc2/C1=C/c1ccc(-c2cn(-c3cccc(Cl)c3)nn2)cc1 | > 20 | > 20 | > 20 | > 0.2 | – | – | – | –
O=C1Nc2ccc(F)cc2/C1=C/c1ccc(-c2cn(-c3cccc(F)c3)nn2)cc1 | 8.19 | 17.2 | 13 | 0.171 | – | – | – | –
O=C1Nc2ccc(F)cc2/C1=C/c1ccc(-c2cn(-c3ccc(F)cc3)nn2)cc1 | > 20 | > 20 | > 20 | 0.193 | – | – | – | –
O=C1Nc2ccc(F)cc2/C1=C/c1ccc(-c2cn(-c3ccc(Cl)c(C(F)(F)F)c3)nn2)cc1 | > 20 | > 20 | 16.5 | 0.169 | – | – | – | –
O=C1Nc2ccccc2/C1=C/c1ccc(-c2cn(-c3ccc(F)cc3)nn2)cc1 | 16.7 | 14.7 | 17.7 | 0.199 | – | – | – | –
O=C1Nc2ccccc2/C1=C/c1ccc(-c2cn(-c3ccccc3F)nn2)cc1 | 12.5 | 19.3 | 10.5 | 0.115 | – | – | – | –
O=C1Nc2ccccc2/C1=C/c1ccc(-c2cn(-c3ccc(Cl)cc3)nn2)cc1 | 16.2 | 18.2 | 14 | 0.163 | – | – | – | –
N#Cc1ccc(-n2cc(-c3ccc(C=C4C(=O)Nc5ccc(F)cc54)cc3)nn2)cc1 | > 20 | > 20 | > 20 | 0.19 | – | – | – | –
O=C1Nc2ccccc2/C1=C/c1ccc(-c2cn(-c3ccccc3Cl)nn2)cc1 | > 20 | > 20 | > 20 | > 0.2 | – | – | – | –
CCN(CC)CCNC(=O)c1c(C)[nH]c(/C=C2\C(=O)Nc3ccc(F)cc32)c1C [SUNITINIB] | 9.25 | 6.37 | 10.3 | – | – | – | – | –
O=C1Nc2ccc(F)cc2/C1=C/c1ccc(-c2cn(-c3cccc(Cl)c3)nn2)cc1 | 14.1 | 19.4 | 10.5 | 0.186 | – | – | – | –
N#Cc1cccc(-n2cc(-c3ccc(/C=C4\C(=O)Nc5ccc(F)cc54)cc3)nn2)c1 | > 20 | > 20 | > 20 | 0.193 | – | – | – | –
O=C1Nc2ccccc2/C1=C/c1ccc(-c2cn(-c3ccc(Cl)c(C(F)(F)F)c3)nn2)cc1 | 8.89 | > 20 | 9.67 | 0.108 | – | – | – | –
Cc1ccc(-n2cc(-c3ccc(/C=C4\C(=O)Nc5ccccc54)cc3)nn2)cc1 | 1.92 | 7.94 | 1.61 | – | Active | Dose-Dependent Effect | Active | Dose-Dependent Effect
O=C1Nc2ccc(F)cc2C1=Cc1ccc(-c2cn(-c3ccc(Cl)cc3)nn2)cc1 | 15.8 | 19.6 | 11.2 | 0.17 | – | – | – | –
Cc1cccc(-n2cc(-c3ccc(/C=C4\C(=O)Nc5ccccc54)cc3)nn2)c1 | 4.69 | 13.7 | 3.94 | – | – | – | – | –
Cc1ccccc1-n1cc(-c2ccc(C=C3C(=O)Nc4ccc(F)cc43)cc2)nn1 | 7.21 | 8.63 | 5.87 | – | – | – | – | –
